Test results taken from ChEMBL document CHEMBL1146219, “Synthesis and evaluation of novel radioiodinated benzamides for malignant melanoma” (J Med Chem, 2007).

Key:
[1] = Biodistribution in melanoma of B16F0 tumor bearing C57BL/6J mouse at 0.37-0.74 MBq, iv after 24 hrs; type: ADME, organism-based, B16-F0; conditions: in vivo
Method in brief: (§1)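 Female C57BL/6J mice (15-18 g) were given B16F0 cells subcutaneously in the left flank (0.1 mL of 3 × 10⁶ viable cells/mL in Ca²⁺/Mg²⁺-free PBS) at 6-7 weeks and used after ten days. [¹²³I]benzamide (0.37-0.74 MBq, 100 µL, saline) was injected via the tail vein. Groups of n = 5 were killed by CO₂ and cervical dislocation. Organs were weighed and γ-counted, and the carcass was counted too.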

Heart [2] = test: Biodistribution in heart of B16F0 tumor bearing C57BL/6J mouse at 0.37-0.74 MBq, iv after 1 hr; type: ADME, organism-based; conditions: in vivo; method in brief: as §1
Heart [3] = test: Biodistribution in heart of B16F0 tumor bearing C57BL/6J mouse at 0.37-0.74 MBq, iv after 6 hrs; type: ADME, organism-based; conditions: in vivo; method in brief: as §1
Heart [4] = test: Biodistribution in heart of B16F0 tumor bearing C57BL/6J mouse at 0.37-0.74 MBq, iv after 24 hrs; type: ADME, organism-based; conditions: in vivo; method in brief: as §1
Brain [5] = test: Biodistribution in brain of B16F0 tumor bearing C57BL/6J mouse at 0.37-0.74 MBq, iv after 24 hrs; type: ADME, organism-based; conditions: in vivo; method in brief: as §1
Liver [6] = test: Biodistribution in liver of B16F0 tumor bearing C57BL/6J mouse at 0.37-0.74 MBq, iv after 24 hrs; type: ADME, organism-based; conditions: in vivo; method in brief: as §1
[7] = Biodistribution in melanoma of B16F0 tumor bearing C57BL/6J mouse at 0.37-0.74 MBq, iv after 1 hr; type: ADME, organism-based, B16-F0; conditions: in vivo; method in brief: as §1
Blood [8] = test: Biodistribution in blood of B16F0 tumor bearing C57BL/6J mouse at 0.37-0.74 MBq, iv after 24 hrs; type: ADME, organism-based; conditions: in vivo; method in brief: as §1
Kidney [9] = test: Biodistribution in kidney of B16F0 tumor bearing C57BL/6J mouse at 0.37-0.74 MBq, iv after 24 hrs; type: ADME, organism-based; conditions: in vivo; method in brief: as §1
Liver [10] = test: Biodistribution in liver of B16F0 tumor bearing C57BL/6J mouse at 0.37-0.74 MBq, iv after 6 hrs; type: ADME, organism-based; conditions: in vivo; method in brief: as §1
Lung [11] = test: Biodistribution in lung of B16F0 tumor bearing C57BL/6J mouse at 0.37-0.74 MBq, iv after 6 hrs; type: ADME, organism-based; conditions: in vivo; method in brief: as §1
Lung [12] = test: Biodistribution in lung of B16F0 tumor bearing C57BL/6J mouse at 0.37-0.74 MBq, iv after 24 hrs; type: ADME, organism-based; conditions: in vivo; method in brief: as §1
[13] = Biodistribution in melanoma of B16F0 tumor bearing C57BL/6J mouse at 0.37-0.74 MBq, iv after 6 hrs; type: ADME, organism-based, B16-F0; conditions: in vivo
Method in brief: (§2)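 Female C57BL/6J mice (15-18 g) carrying s.c. B16F0 flank tumors (0.1 mL of 3 × 10⁶ viable cells per mL in Ca²⁺/Mg²⁺-free PBS, inoculated at 6-7 weeks, used 10 days later). [¹²³I]tracer 0.37-0.74 MBq in saline, 100 µL, tail-vein i.v. Groups of n = 5 killed at 1-72 h. Organs weighed and γ-counted, carcass activity also counted, values as %ID/g.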

Blood [14] = test: Biodistribution in blood of B16F0 tumor bearing C57BL/6J mouse at 0.37-0.74 MBq, iv after 6 hrs; type: ADME, organism-based; conditions: in vivo; method in brief: as §1
Liver [15] = test: Biodistribution in liver of B16F0 tumor bearing C57BL/6J mouse at 0.37-0.74 MBq, iv after 1 hr; type: ADME, organism-based; conditions: in vivo; method in brief: as §1
Blood [16] = test: Biodistribution in blood of B16F0 tumor bearing C57BL/6J mouse at 0.37-0.74 MBq, iv after 1 hr; type: ADME, organism-based; conditions: in vivo; method in brief: as §1
Kidney [17] = test: Biodistribution in kidney of B16F0 tumor bearing C57BL/6J mouse at 0.37-0.74 MBq, iv after 1 hr; type: ADME, organism-based; conditions: in vivo; method in brief: as §1
Brain [18] = test: Biodistribution in brain of B16F0 tumor bearing C57BL/6J mouse at 0.37-0.74 MBq, iv after 6 hrs; type: ADME, organism-based; conditions: in vivo; method in brief: as §1
Brain [19] = test: Biodistribution in brain of B16F0 tumor bearing C57BL/6J mouse at 0.37-0.74 MBq, iv after 1 hr; type: ADME, organism-based; conditions: in vivo; method in brief: as §1
Lung [20] = test: Biodistribution in lung of B16F0 tumor bearing C57BL/6J mouse at 0.37-0.74 MBq, iv after 1 hr; type: ADME, organism-based; conditions: in vivo; method in brief: as §1
Kidney [21] = test: Biodistribution in kidney of B16F0 tumor bearing C57BL/6J mouse at 0.37-0.74 MBq, iv after 6 hrs; type: ADME, organism-based; conditions: in vivo; method in brief: as §1
[22] = Displacement of [3H]DTG from sigma 2 receptor in guinea pig brain membrane; type: cell membranes, Cavia porcellus
Method in brief: (§3)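 Guinea pig brain membranes, incubated in duplicate for 2 h at 25 °C in Tris-HCl pH 8.0. Benzamide 10⁻¹⁰ to […] against 2 nM [³H]-(+)-pentazocine (σ₁) or 2 nM [³H]DTG plus 100 nM (+)-pentazocine (σ₂). Nonspecific binding defined with 1 µM haloperidol. GF/B filtration, bound activity by β-scintillation counting, giving IC50 then Ki. Full curves run only where 10⁻⁵ M inhibited >90%.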

[23] = Lipophilicity, log P at pH 7.5; type: physicochemical; conditions: buffer
[24] = molecular target: Sigma non-opioid intracellular receptor 1 (Cavia porcellus, UniProt Q60492); test: Displacement of [3H](+)-pentazocine from sigma 1 receptor in guinea pig brain membrane; type: cell membranes; method in brief: as §3
Sigma non-opioid intracellular receptor 1, sequence (Q60492 whole entry): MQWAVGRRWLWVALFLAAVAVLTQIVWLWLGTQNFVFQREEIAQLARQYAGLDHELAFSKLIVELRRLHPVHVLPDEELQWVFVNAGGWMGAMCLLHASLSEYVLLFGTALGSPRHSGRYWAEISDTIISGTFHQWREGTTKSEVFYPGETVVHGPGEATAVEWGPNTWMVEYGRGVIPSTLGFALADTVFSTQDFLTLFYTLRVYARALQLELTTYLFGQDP

Blood [25] = test: Biodistribution in blood of B16F0 tumor bearing C57BL/6J mouse at 0.37-0.74 MBq, iv after 72 hrs; type: ADME, organism-based; conditions: in vivo; method in brief: as §1
Liver [26] = test: Biodistribution in liver of B16F0 tumor bearing C57BL/6J mouse at 0.37-0.74 MBq, iv after 72 hrs; type: ADME, organism-based; conditions: in vivo; method in brief: as §1
Blood [27] = test: Biodistribution in blood of B16F0 tumor bearing C57BL/6J mouse at 0.37-0.74 MBq, iv after 48 hrs; type: ADME, organism-based; conditions: in vivo; method in brief: as §1
[28] = Biodistribution in melanoma of B16F0 tumor bearing C57BL/6J mouse at 0.37-0.74 MBq, iv after 72 hrs; type: ADME, organism-based, B16-F0; conditions: in vivo; method in brief: as §2
Kidney [29] = test: Biodistribution in kidney of B16F0 tumor bearing C57BL/6J mouse at 0.37-0.74 MBq, iv after 48 hrs; type: ADME, organism-based; conditions: in vivo; method in brief: as §1
Heart [30] = test: Biodistribution in heart of B16F0 tumor bearing C57BL/6J mouse at 0.37-0.74 MBq, iv after 72 hrs; type: ADME, organism-based; conditions: in vivo; method in brief: as §1
Kidney [31] = test: Biodistribution in kidney of B16F0 tumor bearing C57BL/6J mouse at 0.37-0.74 MBq, iv after 72 hrs; type: ADME, organism-based; conditions: in vivo; method in brief: as §1
Liver [32] = test: Biodistribution in liver of B16F0 tumor bearing C57BL/6J mouse at 0.37-0.74 MBq, iv after 48 hrs; type: ADME, organism-based; conditions: in vivo; method in brief: as §1
Brain [33] = test: Biodistribution in brain of B16F0 tumor bearing C57BL/6J mouse at 0.37-0.74 MBq, iv after 48 hrs; type: ADME, organism-based; conditions: in vivo; method in brief: as §1
Lung [34] = test: Biodistribution in lung of B16F0 tumor bearing C57BL/6J mouse at 0.37-0.74 MBq, iv after 48 hrs; type: ADME, organism-based; conditions: in vivo; method in brief: as §1
[35] = Biodistribution in melanoma of B16F0 tumor bearing C57BL/6J mouse at 0.37-0.74 MBq, iv after 48 hrs; type: ADME, organism-based, B16-F0; conditions: in vivo; method in brief: as §1
Heart [36] = test: Biodistribution in heart of B16F0 tumor bearing C57BL/6J mouse at 0.37-0.74 MBq, iv after 48 hrs; type: ADME, organism-based; conditions: in vivo; method in brief: as §1

Row | SMILES | Drug uptake [1] [% ID/g] | Drug uptake (Heart [2]) [% ID/g] | Drug uptake (Heart [3]) [% ID/g] | Drug uptake (Heart [4]) [% ID/g] | Drug uptake (Brain [5]) [% ID/g] | Drug uptake (Liver [6]) [% ID/g] | Drug uptake [7] [% ID/g] | Drug uptake (Blood [8]) [% ID/g] | Drug uptake (Kidney [9]) [% ID/g] | Drug uptake (Liver [10]) [% ID/g] | Drug uptake (Lung [11]) [% ID/g] | Drug uptake (Lung [12]) [% ID/g] | Drug uptake [13] [% ID/g] | Drug uptake (Blood [14]) [% ID/g] | Drug uptake (Liver [15]) [% ID/g] | Drug uptake (Blood [16]) [% ID/g] | Drug uptake (Kidney [17]) [% ID/g] | Drug uptake (Brain [18]) [% ID/g] | Drug uptake (Brain [19]) [% ID/g] | Drug uptake (Lung [20]) [% ID/g] | also measured
1 | CCN(CC)CCNC(=O)c1ccccc1[123I] | 3 | 2 | 0.4 | 0.07 | 0.01 | 0.1 | 7.1 | 0.06 | 0.06 | 0.73 | 0.82 | 0.09 | 8.8 | 1.2 | 6.8 | 1.9 | 6.8 | 0.11 | 1.3 | 4.5 | Drug uptake (Kidney [21]): 0.76 % ID/g
2 | CCCN(CCC)CCCCNC(=O)c1ccc(I)cc1 | – | – | – | – | – | – | – | – | – | – | – | – | – | – | – | – | – | – | – | – | Ki [22]: 1000 nM; logD [23]: 2.46; Ki [24]: 1300 nM
3 | O=C(NCCCCN1CC2CCC1C2)c1ccc([123I])cc1 (stereo unspecified) | 3.4 | 1.05 | 0.44 | 0.13 | 0.01 | 3.5 | 3.8 | 0.03 | 0.59 | 27 | 2.1 | 0.4 | 3.5 | 0.24 | 43.2 | 0.48 | 15.2 | 0.06 | 0.1 | 6.9 | Drug uptake (Kidney [21]): 4.9 % ID/g
4 | CCN(CC)CCNC(=O)c1cc(I)c(NC(C)=O)cc1OC | – | – | – | – | – | – | – | – | – | – | – | – | – | – | – | – | – | – | – | – | Ki [22]: > 100000 nM; logD [23]: 1.54; Ki [24]: 1650 nM
5 | CCN(CC)CCNC(=O)c1cc([123I])c(NC(C)=O)cc1OC | 5.2 | 0.79 | 0.31 | 0.12 | 0.01 | 1.1 | 9.6 | 0.08 | 0.08 | 2.3 | 0.4 | 0.09 | 8.5 | 0.35 | 9 | 0.98 | 2.3 | 0.02 | 0.13 | 1.3 | Drug uptake (Blood [25]): 0.06 % ID/g; Drug uptake (Liver [26]): 0.28 % ID/g; Drug uptake (Blood [27]): 0.03 % ID/g; Drug uptake [28]: 2.2 % ID/g; Drug uptake (Kidney [29]): 0.04 % ID/g; Drug uptake (Heart [30]): 0.18 % ID/g; Drug uptake (Kidney [31]): 0.06 % ID/g; Drug uptake (Liver [32]): 0.51 % ID/g; Drug uptake (Brain [33]): 0.01 % ID/g; Drug uptake (Lung [34]): 0.07 % ID/g; Drug uptake [35]: 3.4 % ID/g; Drug uptake (Heart [36]): 0.07 % ID/g; Drug uptake (Kidney [21]): 0.44 % ID/g
